Assays:
[1] = target: T1, Marginal zone B- and B1-cell-specific protein (Mus musculus) (UniProt Q9D8I1); conditions: Neuro2a, 3 nM
T1 sequence (whole entry): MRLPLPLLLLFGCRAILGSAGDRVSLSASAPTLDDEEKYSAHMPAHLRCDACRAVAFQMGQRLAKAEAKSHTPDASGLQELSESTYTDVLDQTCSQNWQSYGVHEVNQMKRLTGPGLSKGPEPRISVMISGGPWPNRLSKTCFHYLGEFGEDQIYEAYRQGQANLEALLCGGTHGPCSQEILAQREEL

[2] = target: T2, Lysosomal thioesterase PPT2 (Mus musculus) (UniProt O35448); conditions: Neuro2a, 3 nM
T2 sequence (whole entry): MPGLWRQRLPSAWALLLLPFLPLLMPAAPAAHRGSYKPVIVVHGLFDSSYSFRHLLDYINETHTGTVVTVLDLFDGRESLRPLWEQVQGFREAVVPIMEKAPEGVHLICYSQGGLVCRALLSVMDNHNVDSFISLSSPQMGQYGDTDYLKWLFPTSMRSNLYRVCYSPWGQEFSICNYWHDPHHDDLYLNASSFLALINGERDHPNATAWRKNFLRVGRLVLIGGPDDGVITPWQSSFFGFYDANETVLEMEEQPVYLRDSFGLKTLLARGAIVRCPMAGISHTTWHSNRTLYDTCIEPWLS

[3] = target: T3, Lysosomal phospholipase A and acyltransferase (Mus musculus) (UniProt Q8VEB4); conditions: Neuro2a, 3 nM
T3 sequence (whole entry): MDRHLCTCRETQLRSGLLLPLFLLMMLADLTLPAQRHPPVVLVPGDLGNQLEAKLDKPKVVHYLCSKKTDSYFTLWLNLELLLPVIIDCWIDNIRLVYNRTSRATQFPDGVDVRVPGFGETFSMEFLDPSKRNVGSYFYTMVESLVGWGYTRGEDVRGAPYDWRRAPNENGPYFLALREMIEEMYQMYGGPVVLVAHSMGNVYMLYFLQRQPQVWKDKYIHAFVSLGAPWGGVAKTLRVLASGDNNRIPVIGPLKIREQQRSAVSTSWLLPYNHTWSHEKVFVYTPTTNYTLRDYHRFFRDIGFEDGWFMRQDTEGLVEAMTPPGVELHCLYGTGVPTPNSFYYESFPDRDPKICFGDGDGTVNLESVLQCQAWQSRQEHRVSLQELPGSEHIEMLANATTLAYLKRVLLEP

[4] = target: T4, Monoacylglycerol lipase ABHD6 (Mus musculus) (UniProt Q8R2Y0); experiment: Inhibition of ABHD6 in FP-rhodamine-labelled mouse brain membrane at 1 nM preincubated for 30 mins followed by FP-rhodamine labelling measured after 30 mins by gel-based competitive ABPP assay; type: tissue-based
T4 sequence (whole entry): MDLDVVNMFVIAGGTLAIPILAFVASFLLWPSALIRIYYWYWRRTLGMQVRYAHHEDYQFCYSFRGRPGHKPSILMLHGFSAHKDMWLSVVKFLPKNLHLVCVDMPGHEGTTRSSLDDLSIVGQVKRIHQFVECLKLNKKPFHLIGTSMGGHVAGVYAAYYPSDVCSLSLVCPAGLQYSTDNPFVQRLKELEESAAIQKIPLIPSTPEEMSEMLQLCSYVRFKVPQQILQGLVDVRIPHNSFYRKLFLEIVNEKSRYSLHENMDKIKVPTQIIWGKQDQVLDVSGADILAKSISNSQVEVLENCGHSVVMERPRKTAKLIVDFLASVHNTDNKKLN
Summary of the method: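 Mouse brain membrane proteome (1 mg/mL) preincubated with compound for 30 min at 37 °C, then labelled with FP-rhodamine or HT-01 (1 μM final) for 30 min at 37 °C. Quenched in SDS loading buffer, run on 10% SDS-PAGE and scanned for in-gel fluorescence. Bands assigned by gel migration.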

[5] = target: T5, Protein phosphatase methylesterase 1 (Mus musculus) (UniProt Q8BVQ5); conditions: Neuro2a, 3 nM
T5 sequence (whole entry): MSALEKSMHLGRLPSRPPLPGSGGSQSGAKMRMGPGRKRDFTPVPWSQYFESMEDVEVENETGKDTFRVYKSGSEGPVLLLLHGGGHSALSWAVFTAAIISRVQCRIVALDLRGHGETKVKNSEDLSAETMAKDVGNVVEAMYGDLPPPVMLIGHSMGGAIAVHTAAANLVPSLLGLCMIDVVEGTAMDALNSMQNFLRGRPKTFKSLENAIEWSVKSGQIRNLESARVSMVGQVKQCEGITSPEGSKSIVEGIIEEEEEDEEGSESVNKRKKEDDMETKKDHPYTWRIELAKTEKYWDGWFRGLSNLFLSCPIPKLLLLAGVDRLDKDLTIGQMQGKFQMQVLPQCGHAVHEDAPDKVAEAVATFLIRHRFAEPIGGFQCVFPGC

[6] = target: 1-acylglycerol-3-phosphate O-acyltransferase ABHD5 (Mus musculus) (UniProt Q9DBL9); conditions: Neuro2a, 3 nM
Sequence of 1-acylglycerol-3-phosphate O-acyltransferase ABHD5 (Mus musculus) (Q9DBL9 whole entry, looked up): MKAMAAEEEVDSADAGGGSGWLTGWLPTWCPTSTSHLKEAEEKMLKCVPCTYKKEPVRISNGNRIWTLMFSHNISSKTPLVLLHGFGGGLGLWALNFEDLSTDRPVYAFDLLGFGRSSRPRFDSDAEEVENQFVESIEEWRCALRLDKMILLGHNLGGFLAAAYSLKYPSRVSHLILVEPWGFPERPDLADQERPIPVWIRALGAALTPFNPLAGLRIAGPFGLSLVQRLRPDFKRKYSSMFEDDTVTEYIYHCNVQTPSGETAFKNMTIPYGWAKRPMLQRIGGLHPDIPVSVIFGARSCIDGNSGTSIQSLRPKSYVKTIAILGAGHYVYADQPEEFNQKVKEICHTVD

[7] = target: T6, Palmitoyl-protein thioesterase ABHD10, mitochondrial (Mus musculus) (UniProt Q6PE15); conditions: Neuro2a, 3 nM
T6 sequence (whole entry): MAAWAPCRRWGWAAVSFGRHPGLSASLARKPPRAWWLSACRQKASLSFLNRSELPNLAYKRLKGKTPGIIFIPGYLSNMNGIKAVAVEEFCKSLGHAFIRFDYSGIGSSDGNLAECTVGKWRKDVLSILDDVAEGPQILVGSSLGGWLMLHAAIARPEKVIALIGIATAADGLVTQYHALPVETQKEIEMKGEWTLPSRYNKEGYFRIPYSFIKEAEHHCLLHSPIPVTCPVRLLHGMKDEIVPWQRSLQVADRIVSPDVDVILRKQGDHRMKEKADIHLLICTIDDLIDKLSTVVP

[8] = target: T7, Lysophospholipase-like protein 1 (Mus musculus) (UniProt Q3UFF7); conditions: Neuro2a, 3 nM
T7 sequence (whole entry): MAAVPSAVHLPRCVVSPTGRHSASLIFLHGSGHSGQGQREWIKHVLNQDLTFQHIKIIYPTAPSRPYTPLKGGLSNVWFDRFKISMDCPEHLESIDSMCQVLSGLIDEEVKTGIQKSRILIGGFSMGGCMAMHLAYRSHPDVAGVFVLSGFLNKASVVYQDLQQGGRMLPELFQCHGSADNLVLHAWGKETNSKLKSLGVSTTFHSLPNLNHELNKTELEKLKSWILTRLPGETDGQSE

[9] = target: Tissue-type plasminogen activator (Mus musculus) (UniProt P11214); conditions: Neuro2a, 3 nM
Sequence of Tissue-type plasminogen activator (Mus musculus) (P11214 whole entry): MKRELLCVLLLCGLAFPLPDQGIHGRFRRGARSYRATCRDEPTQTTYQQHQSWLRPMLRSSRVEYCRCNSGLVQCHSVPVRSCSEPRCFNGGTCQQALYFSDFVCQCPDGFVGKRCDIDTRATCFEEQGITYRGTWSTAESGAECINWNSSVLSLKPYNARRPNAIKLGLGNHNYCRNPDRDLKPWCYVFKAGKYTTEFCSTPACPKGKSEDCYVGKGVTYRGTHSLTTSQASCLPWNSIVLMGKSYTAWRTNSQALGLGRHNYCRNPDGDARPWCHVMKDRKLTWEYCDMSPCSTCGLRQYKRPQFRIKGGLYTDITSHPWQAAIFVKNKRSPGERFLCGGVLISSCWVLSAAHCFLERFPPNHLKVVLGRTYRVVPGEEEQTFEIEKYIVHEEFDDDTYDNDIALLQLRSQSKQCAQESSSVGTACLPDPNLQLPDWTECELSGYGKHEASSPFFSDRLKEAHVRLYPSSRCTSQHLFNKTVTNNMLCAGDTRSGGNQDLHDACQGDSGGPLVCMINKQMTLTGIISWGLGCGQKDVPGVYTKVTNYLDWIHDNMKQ

[10] = target: T8, Platelet-activating factor acetylhydrolase IB subunit alpha1 (Mus musculus) (UniProt Q61205); conditions: Neuro2a, 3 nM
T8 sequence (whole entry): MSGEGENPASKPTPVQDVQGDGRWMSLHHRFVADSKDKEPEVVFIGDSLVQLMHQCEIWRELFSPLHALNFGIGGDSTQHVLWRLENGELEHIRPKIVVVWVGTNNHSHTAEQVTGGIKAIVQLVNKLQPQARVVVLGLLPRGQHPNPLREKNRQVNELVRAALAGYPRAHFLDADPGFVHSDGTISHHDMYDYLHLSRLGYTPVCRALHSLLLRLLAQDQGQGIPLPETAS

Structure (SMILES)	inhibition [1] [%]	inhibition [2] [%]	inhibition [3] [%]	inhibition [4] [%]	inhibition [5] [%]	inhibition [6] [%]	inhibition [7] [%]	inhibition [8] [%]	inhibition [9] [%]	inhibition [10] [%]
O=C(O)c1cccc(-c2ccc(-c3cn(C(=O)N4CCCCC4Cc4ccccc4)nn3)cc2)c1 (racemic)	< 50	< 50	< 50	62	< 50	< 50	< 50	< 50	< 50	< 50
O=C(N1CCCCC1c1ccccc1)n1cc(-c2ccc(-c3cccc(CO)c3)cc2)nn1 (racemic)	< 50	< 50	< 50	29	< 50	< 50	< 50	< 50	< 50	< 50
O=C(c1cccc(-c2ccc(-c3cn(C(=O)N4CCCCC4c4ccccc4)nn3)cc2)c1)N1CCCCC1 (racemic)	< 50	< 50	< 50	51	< 50	< 50	< 50	< 50	< 50	< 50
